Reference: ChEMBL document CHEMBL1649256, “Comparison of assessment of oxygen consumption, Etest, and CLSI M38-A2 broth microdilution methods for evaluation of the susceptibility of Aspergillus fumigatus to posaconazole” (2009)

What was measured:
Assay type in all cases: functional
[1] = system: Aspergillus fumigatus; experiment: Antimicrobial activity against Aspergillus fumigatus isolate 41 by CLSI M38-A2 broth microdilution method
Procedure, shortened: (§1)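 CLSI M38-A2 broth microdilution with posaconazole. MIC taken as the lowest concentration with no visible growth at 48 h. C. parapsilosis ATCC 22019 and C. krusei ATCC 6258 were included as QC strains in every run.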

[2] = system: Aspergillus fumigatus; experiment: Antimicrobial activity against Aspergillus fumigatus isolate 46 by oxygen consumption method
[3] = system: Aspergillus fumigatus; experiment: Antimicrobial activity against Aspergillus fumigatus isolate 49 by oxygen consumption method
[4] = system: Aspergillus fumigatus; experiment: Antimicrobial activity against Aspergillus fumigatus isolate 49 by CLSI M38-A2 broth microdilution method
[5] = system: Aspergillus fumigatus; experiment: Antimicrobial activity against Aspergillus fumigatus isolate 50 by CLSI M38-A2 broth microdilution method
[6] = system: Aspergillus fumigatus; experiment: Antimicrobial activity against Aspergillus fumigatus isolate 1 after 24 hrs by Etest; details: isolate 1, 24 h
Procedure, shortened: (§2)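 Posaconazole Etest strips placed on RPMI 1640 agar with 2% glucose, pH 7.0, and run per the strip maker's instructions. Incubation at 35°C, with the MIC read at 24 h and at 48 h.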

[7] = system: Aspergillus fumigatus; experiment: Antimicrobial activity against Aspergillus fumigatus isolate 3 after 24 hrs by Etest; details: isolate 3, 24 h
Procedure, shortened: (§3)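 Etest strips on RPMI 1640 agar with 2% glucose, pH 7.0, run per manufacturer's instructions. Incubated at 35°C; MIC read at 24 h.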

[8] = system: Aspergillus fumigatus; experiment: Antimicrobial activity against Aspergillus fumigatus isolate 9 after 24 hrs by Etest; details: isolate 9, 24 h
[9] = system: Aspergillus fumigatus; experiment: Antimicrobial activity against Aspergillus fumigatus isolate 12 after 24 hrs by Etest; details: isolate 12, 24 h; procedure, shortened: as §2
[10] = system: Aspergillus fumigatus; experiment: Antimicrobial activity against Aspergillus fumigatus isolate 16 after 24 hrs by Etest; details: isolate 16, 24 h; procedure, shortened: as §2
[11] = system: Aspergillus fumigatus; experiment: Antimicrobial activity against Aspergillus fumigatus isolate 22 after 24 hrs by Etest; details: isolate 22, 24 h; procedure, shortened: as §3
[12] = system: Aspergillus fumigatus; experiment: Antimicrobial activity against Aspergillus fumigatus isolate 27 after 24 hrs by Etest; details: isolate 27, 24 h; procedure, shortened: as §3
[13] = system: Aspergillus fumigatus; experiment: Antimicrobial activity against Aspergillus fumigatus isolate 31 after 24 hrs by Etest; details: isolate 31, 24 h; procedure, shortened: as §3
[14] = system: Aspergillus fumigatus; experiment: Antimicrobial activity against Aspergillus fumigatus isolate 34 after 24 hrs by Etest; details: isolate 34, 24 h
Procedure, shortened: (§4)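 Posaconazole Etest strips on RPMI 1640 agar with 2% glucose, pH 7.0, run per the strip maker's instructions. Incubated at 35°C. MIC read at 24 h and at 48 h, matching the time in each line.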

[15] = system: Aspergillus fumigatus; experiment: Antimicrobial activity against Aspergillus fumigatus isolate 36 after 24 hrs by Etest; details: isolate 36, 24 h; procedure, shortened: as §4
[16] = system: Aspergillus fumigatus; experiment: Antimicrobial activity against Aspergillus fumigatus isolate 41 after 24 hrs by Etest; details: isolate 41, 24 h; procedure, shortened: as §4
[17] = system: Aspergillus fumigatus; experiment: Antimicrobial activity against Aspergillus fumigatus isolate 42 after 24 hrs by Etest; details: isolate 42, 24 h; procedure, shortened: as §4
[18] = system: Aspergillus fumigatus; experiment: Antimicrobial activity against Aspergillus fumigatus isolate 47 after 24 hrs by Etest; details: isolate 47, 24 h
[19] = system: Aspergillus fumigatus; experiment: Antimicrobial activity against Aspergillus fumigatus isolate 48 after 24 hrs by Etest; details: isolate 48, 24 h
[20] = system: Aspergillus fumigatus; experiment: Antimicrobial activity against Aspergillus fumigatus isolate 50 after 24 hrs by Etest; details: isolate 50, 24 h
[21] = system: Aspergillus fumigatus; experiment: Antimicrobial activity against Aspergillus fumigatus isolate 4 after 48 hrs by Etest; details: isolate 4, 48 h; procedure, shortened: as §4
[22] = system: Aspergillus fumigatus; experiment: Antimicrobial activity against Aspergillus fumigatus isolate 7 after 48 hrs by Etest; details: isolate 7, 48 h
[23] = system: Aspergillus fumigatus; experiment: Antimicrobial activity against Aspergillus fumigatus isolate 9 after 48 hrs by Etest; details: isolate 9, 48 h
[24] = system: Aspergillus fumigatus; experiment: Antimicrobial activity against Aspergillus fumigatus isolate 23 after 48 hrs by Etest; details: isolate 23, 48 h
Procedure, shortened: (§5)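 Etest strips on RPMI 1640 agar with 2% glucose, pH 7.0, run per manufacturer's instructions. Incubated at 35°C; MIC read at 48 h.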

[25] = system: Aspergillus fumigatus; experiment: Antimicrobial activity against Aspergillus fumigatus isolate 24 after 48 hrs by Etest; details: isolate 24, 48 h; procedure, shortened: as §5
[26] = system: Aspergillus fumigatus; experiment: Antimicrobial activity against Aspergillus fumigatus isolate 27 after 48 hrs by Etest; details: isolate 27, 48 h; procedure, shortened: as §5
[27] = system: Aspergillus fumigatus; experiment: Antimicrobial activity against Aspergillus fumigatus isolate 28 after 48 hrs by Etest; details: isolate 28, 48 h; procedure, shortened: as §5
[28] = system: Aspergillus fumigatus; experiment: Antimicrobial activity against Aspergillus fumigatus isolate 32 after 48 hrs by Etest; details: isolate 32, 48 h; procedure, shortened: as §4
[29] = system: Aspergillus fumigatus; experiment: Antimicrobial activity against Aspergillus fumigatus isolate 40 after 48 hrs by Etest; details: isolate 40, 48 h; procedure, shortened: as §4
[30] = system: Aspergillus fumigatus; experiment: Antimicrobial activity against Aspergillus fumigatus isolate 42 after 48 hrs by Etest; details: isolate 42, 48 h; procedure, shortened: as §4
[31] = system: Aspergillus fumigatus; experiment: Antimicrobial activity against Aspergillus fumigatus isolate 43 after 48 hrs by Etest; details: isolate 43, 48 h; procedure, shortened: as §4
[32] = system: Aspergillus fumigatus; experiment: Antimicrobial activity against Aspergillus fumigatus isolate 49 after 48 hrs by Etest; details: isolate 49, 48 h
[33] = system: Aspergillus fumigatus; experiment: Antimicrobial activity against Aspergillus fumigatus isolate 11 by oxygen consumption method
Procedure, shortened: (§6)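 Conidial suspension in RPMI 1640 broth with posaconazole at 0.25 and 2 μg/ml. Tubes agitated 12 h at 37°C in a biological oxygen monitor. Available oxygen was monitored continuously, and the MIC was assigned from the oxygen quantification.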

[34] = system: Aspergillus fumigatus; experiment: Antimicrobial activity against Aspergillus fumigatus isolate 14 by oxygen consumption method; procedure, shortened: as §6
[35] = system: Aspergillus fumigatus; experiment: Antimicrobial activity against Aspergillus fumigatus isolate 19 by oxygen consumption method; procedure, shortened: as §6
[36] = system: Aspergillus fumigatus; experiment: Antimicrobial activity against Aspergillus fumigatus isolate 36 by oxygen consumption method
Procedure, shortened: (§7)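 Conidial suspension in RPMI 1640 broth, tested at two posaconazole levels (0.25 and 2 μg/ml). Agitated for 12 h at 37°C in a biological oxygen monitor. MIC derived from continuous monitoring and quantification of the available oxygen.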

[37] = system: Aspergillus fumigatus; experiment: Antimicrobial activity against Aspergillus fumigatus isolate 37 by oxygen consumption method; procedure, shortened: as §7
[38] = system: Aspergillus fumigatus; experiment: Antimicrobial activity against Aspergillus fumigatus isolate 41 by oxygen consumption method; procedure, shortened: as §7
[39] = system: Aspergillus fumigatus; experiment: Antimicrobial activity against Aspergillus fumigatus isolate 5 by CLSI M38-A2 broth microdilution method
[40] = system: Aspergillus fumigatus; experiment: Antimicrobial activity against Aspergillus fumigatus isolate 8 by CLSI M38-A2 broth microdilution method
[41] = system: Aspergillus fumigatus; experiment: Antimicrobial activity against Aspergillus fumigatus isolate 12 by CLSI M38-A2 broth microdilution method
Procedure, shortened: (§8)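 Posaconazole broth microdilution follows CLSI M38-A2. The MIC is the lowest concentration with no visible growth at 48 h. Candida parapsilosis ATCC 22019 and Candida krusei ATCC 6258 were included as QC strains in every run.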

[42] = system: Aspergillus fumigatus; experiment: Antimicrobial activity against Aspergillus fumigatus isolate 19 by CLSI M38-A2 broth microdilution method; procedure, shortened: as §8
[43] = system: Aspergillus fumigatus; experiment: Antimicrobial activity against Aspergillus fumigatus isolate 24 by CLSI M38-A2 broth microdilution method
Procedure, shortened: (§9)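 Reference broth microdilution per CLSI M38-A2. MIC read as absence of visible growth at 48 h. C. parapsilosis ATCC 22019 and C. krusei ATCC 6258 QC strains run in each test session.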

[44] = system: Aspergillus fumigatus; experiment: Antimicrobial activity against Aspergillus fumigatus isolate 26 by CLSI M38-A2 broth microdilution method; procedure, shortened: as §9
[45] = system: Aspergillus fumigatus; experiment: Antimicrobial activity against Aspergillus fumigatus isolate 30 by CLSI M38-A2 broth microdilution method; procedure, shortened: as §9
[46] = system: Aspergillus fumigatus; experiment: Antimicrobial activity against Aspergillus fumigatus isolate 39 by CLSI M38-A2 broth microdilution method; procedure, shortened: as §1

Measured: MIC

CC[C@@H]([C@H](C)O)n1ncn(-c2ccc(N3CCN(c4ccc(OC[C@@H]5CO[C@@](Cn6cncn6)(c6ccc(F)cc6F)C5)cc4)CC3)cc2)c1=O [POSACONAZOLE]
0.06 µg/mL: [1] | [13] | [15] | [17] | [31] | [46]
≤ 0.25 µg/mL: [2] | [33] | [34] | [36] | [37] | [38]
0.125 µg/mL: [4] | [5] | [10] | [12] | [25] | [30] | [40] | [41] | [43] | [44] | [45]
1 µg/mL: [7] | [39]
8 µg/mL: [6]
0.5 µg/mL: [23] | [32] | [42]
≥ 0.5 µg/mL: [3] | [35]
≤ 0.03 µg/mL: [14] | [16] | [18] | [19]
0.25 µg/mL: all other assays above
